Measured values reported in ChEMBL document CHEMBL1142461, “In vitro biological evaluation of novel 7-O-dialkylaminoalkyl cytotoxic pectolinarigenin derivatives against a panel of human cancer cell lines” (Bioorg Med Chem Lett, 2008).
pIC50: −log10 of the molar value.

What was measured:
[1] = Antiproliferative activity against human 142BR cells after 48 hrs by sulforhodamine B assay; assay type: functional, cell-based
Procedure, shortened: (§1)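 Cells grown in RPMI 1640 (ACHN, C32, COR-L23) or DMEM (142BR, A375, A549, Caco-2, Huh-7D12), seeded and allowed to attach for 24 h. Then exposed 48 h to six serial dilutions (DMSO ≤0.5% final, matched in solvent controls), in six replicates. Fixed with ice-cold 40% TCA for 1 h at 4 °C and SRB-stained, read at 564 nm. Survival taken as % of untreated control; IC50 from dose–response curve; mean ± SD.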

[2] = Antiproliferative activity against human Huh-7D12 cells after 48 hrs by sulforhodamine B assay; assay type: functional, cell-based; settings: Huh-7D12, 48 h; procedure, shortened: as §1
Caco-2 = test: Antiproliferative activity against human Caco-2 cells after 48 hrs by sulforhodamine B assay; assay type: functional, cell-based; settings: Caco-2, 48 h; procedure, shortened: as §1
COR-L23 = test: Antiproliferative activity against human COR-L23 cells after 48 hrs by sulforhodamine B assay; assay type: functional, cell-based; settings: COR-L23, 48 h; procedure, shortened: as §1
ACHN = test: Antiproliferative activity against human ACHN cells after 48 hrs by sulforhodamine B assay; assay type: functional, cell-based; procedure, shortened: as §1
C32 = test: Antiproliferative activity against human C32 cells after 48 hrs by sulforhodamine B assay; assay type: functional, cell-based; settings: C32, 48 h; procedure, shortened: as §1
A549 = test: Antiproliferative activity against human A549 cells after 48 hrs by sulforhodamine B assay; assay type: functional, cell-based; settings: A549, 48 h; procedure, shortened: as §1
A-375 = test: Antiproliferative activity against human A375 cells after 48 hrs by sulforhodamine B assay; assay type: functional, cell-based; settings: A-375, 48 h; procedure, shortened: as §1
[3] = Partition coefficient, log P of the compound; assay type: physicochemical; settings: octanol/water

Compound | pIC50 (Caco-2) | pIC50 (ACHN) | pIC50 (A549) | pIC50 (A-375) | logP [3] | pIC50 [1] | pIC50 [2] | pIC50 (COR-L23) | pIC50 (C32)
COc1ccc(-c2cc(=O)c3c(O)c(OC)c(OCCN(C)C)cc3o2)cc1 | < 4.00 | 4.98 | 4.88 | < 4.00 | 2.3 | < 4.00 | < 4.00 | 5.04 | < 4.00
COc1ccc(-c2cc(=O)c3c(O)c(OC)c(OCCN4CCCC4)cc3o2)cc1 | < 4.00 | 4.90 | < 4.00 | 4.41 | 2.6 | < 4.00 | < 4.00 | < 4.00 | 4.26
COc1ccc(-c2cc(=O)c3c(O)c(OC)c(OCCN4CCOCC4)cc3o2)cc1 | < 4.00 | 4.25 | 4.07 | 4.23 | 1.9 | < 4.00 | < 4.00 | 4.40 | 4.32
CCN(CC)CCOc1cc2oc(-c3ccc(OC)cc3)cc(=O)c2c(O)c1OC | < 4.00 | 4.27 | 4.22 | < 4.00 | 3 | < 4.00 | < 4.00 | 4.38 | < 4.00

The next lines start with results.

pIC50 (Caco-2) | pIC50 (ACHN) | pIC50 (A549) | pIC50 (A-375) | logP [3] | Compound | pIC50 [1] | pIC50 [2] | pIC50 (COR-L23) | pIC50 (C32)
< 4.00 | 4.97 | 5.13 | 5.11 | 2.4 | COc1ccc(-c2cc(=O)c3c(O)c(OC)c(OCCCN(C)C)cc3o2)cc1 | < 4.00 | < 4.00 | 5.14 | 5.05
4.10 | 4.03 | 4.35 | 4.28 | 3 | COc1ccc(-c2cc(=O)c3c(O)c(OC)c(OCCN4CCCCC4)cc3o2)cc1 | < 4.00 | < 4.00 | 4.47 | 4.20
5.28 | 4.82 | 5.25 | 5.09 | 2 | COc1ccc(-c2cc(=O)c3c(O)c(OC)c(O)cc3o2)cc1 [PECTOLINARIGENIN] | < 4.00 | < 4.00 | 5.39 | 5.15
5.21 | 4.76 | 4.41 | 4.48 | -0.7 | COc1ccc(-c2cc(=O)c3c(O)c(OC)c(O[C@@H]4O[C@H](CO[C@@H]5O[C@@H](C)[C@H](O)[C@@H](O)[C@H]5O)[C@@H](O)[C@H](O)[C@H]4O)cc3o2)cc1 [PECTOLINARIN] | < 4.00 | 4.29 | 5.30 | 5.14
